Test results: the M2OR odorant receptor database

What was measured:
Conditions in all cases: stereoisomer not certain
OR10R2 (Homo sapiens) = target: T1, OR10R2 (Homo sapiens) (UniProt Q8NGX6)
T1 sequence (whole entry): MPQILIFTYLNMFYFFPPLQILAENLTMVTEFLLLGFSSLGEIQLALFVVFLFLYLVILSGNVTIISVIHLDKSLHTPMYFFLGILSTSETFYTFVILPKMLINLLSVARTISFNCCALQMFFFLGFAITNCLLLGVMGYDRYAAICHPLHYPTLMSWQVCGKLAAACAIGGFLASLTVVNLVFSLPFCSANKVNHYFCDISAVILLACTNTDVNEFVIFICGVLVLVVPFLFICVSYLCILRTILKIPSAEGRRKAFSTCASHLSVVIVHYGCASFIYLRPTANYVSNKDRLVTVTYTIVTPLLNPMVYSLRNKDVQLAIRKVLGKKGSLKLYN
Procedure, shortened: (§1)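 Each receptor–molecule pair is labelled responsive or non-responsive (inactive) according to whether the original authors judged the measured signal statistically different from baseline. The data were taken from the main text and supplementary material of published papers and checked for typos and inconsistencies. Assay methods differed by source, with transient luciferase assays in mammalian cell lines being common.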

OR10S1 (Homo sapiens) = target: T2, OR10S1 (Homo sapiens) (UniProt Q8NGN2)
T2 sequence (whole entry): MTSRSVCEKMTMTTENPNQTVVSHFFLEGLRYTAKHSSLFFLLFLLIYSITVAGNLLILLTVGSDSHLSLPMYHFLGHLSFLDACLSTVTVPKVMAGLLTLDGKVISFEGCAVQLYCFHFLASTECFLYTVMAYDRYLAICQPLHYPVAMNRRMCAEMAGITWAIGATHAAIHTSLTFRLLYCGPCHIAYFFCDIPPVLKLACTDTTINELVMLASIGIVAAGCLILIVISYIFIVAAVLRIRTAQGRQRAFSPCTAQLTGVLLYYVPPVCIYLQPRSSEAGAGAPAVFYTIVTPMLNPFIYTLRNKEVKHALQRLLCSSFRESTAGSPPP
Procedure, shortened: as §1

OR10T2 (Homo sapiens) = target: T3, OR10T2 (Homo sapiens) (UniProt Q8NGX3)
T3 sequence (whole entry): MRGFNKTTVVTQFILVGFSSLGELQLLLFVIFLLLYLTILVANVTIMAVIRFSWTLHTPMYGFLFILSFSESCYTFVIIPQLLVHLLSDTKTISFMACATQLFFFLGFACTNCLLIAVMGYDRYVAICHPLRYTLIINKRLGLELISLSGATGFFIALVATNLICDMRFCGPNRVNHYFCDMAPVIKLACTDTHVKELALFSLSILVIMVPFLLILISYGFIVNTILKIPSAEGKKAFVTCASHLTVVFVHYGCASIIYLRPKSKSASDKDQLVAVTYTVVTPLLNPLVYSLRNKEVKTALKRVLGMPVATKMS
Procedure, shortened: as §1

OR10V1 (Homo sapiens) = target: T4, OR10V1 (Homo sapiens) (UniProt Q8NGI7)
T4 sequence (whole entry): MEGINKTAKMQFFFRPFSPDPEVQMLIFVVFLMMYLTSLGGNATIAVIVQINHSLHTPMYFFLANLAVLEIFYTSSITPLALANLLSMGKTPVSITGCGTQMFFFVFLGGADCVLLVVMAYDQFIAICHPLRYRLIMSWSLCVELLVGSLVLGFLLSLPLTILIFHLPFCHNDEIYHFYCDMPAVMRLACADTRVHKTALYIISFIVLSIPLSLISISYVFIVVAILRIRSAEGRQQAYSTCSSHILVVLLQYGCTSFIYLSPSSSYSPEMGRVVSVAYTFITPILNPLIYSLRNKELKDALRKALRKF
Procedure, shortened: as §1

OR10W1 (Homo sapiens) = target: T5, OR10W1 (Homo sapiens) (UniProt Q8NGF6)
T5 sequence (whole entry): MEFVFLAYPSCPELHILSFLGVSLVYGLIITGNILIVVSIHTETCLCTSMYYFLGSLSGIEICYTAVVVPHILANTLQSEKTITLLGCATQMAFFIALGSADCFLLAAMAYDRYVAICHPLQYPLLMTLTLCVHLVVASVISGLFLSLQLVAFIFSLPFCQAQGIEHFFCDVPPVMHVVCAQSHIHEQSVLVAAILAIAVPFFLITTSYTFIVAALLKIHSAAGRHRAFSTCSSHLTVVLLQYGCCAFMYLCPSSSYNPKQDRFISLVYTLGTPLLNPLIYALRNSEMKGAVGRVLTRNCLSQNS
Procedure, shortened: as §1

OR10X1 (Homo sapiens) = target: T6, OR10X1 (Homo sapiens) (UniProt Q8NGY0)
T6 sequence (whole entry): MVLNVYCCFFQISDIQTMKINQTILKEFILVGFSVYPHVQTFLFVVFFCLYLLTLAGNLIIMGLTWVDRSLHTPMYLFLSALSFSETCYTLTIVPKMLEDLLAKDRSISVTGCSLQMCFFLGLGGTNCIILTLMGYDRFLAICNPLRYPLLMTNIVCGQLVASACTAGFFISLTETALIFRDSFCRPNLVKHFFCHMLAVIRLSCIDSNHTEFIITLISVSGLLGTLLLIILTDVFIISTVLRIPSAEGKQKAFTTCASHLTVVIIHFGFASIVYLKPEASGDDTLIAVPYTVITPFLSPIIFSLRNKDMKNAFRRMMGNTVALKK
Procedure, shortened: as §1

OR10Z1 (Homo sapiens) = target: T7, OR10Z1 (Homo sapiens) (UniProt Q8NGY1)
T7 sequence (whole entry): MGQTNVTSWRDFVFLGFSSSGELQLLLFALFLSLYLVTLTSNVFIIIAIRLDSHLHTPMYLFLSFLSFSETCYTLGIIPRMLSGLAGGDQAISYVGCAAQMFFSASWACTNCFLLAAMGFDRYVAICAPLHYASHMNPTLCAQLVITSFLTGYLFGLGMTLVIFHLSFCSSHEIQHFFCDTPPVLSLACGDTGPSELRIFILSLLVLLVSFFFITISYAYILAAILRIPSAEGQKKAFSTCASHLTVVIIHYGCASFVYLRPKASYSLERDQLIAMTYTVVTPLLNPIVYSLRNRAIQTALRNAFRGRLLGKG
Procedure, shortened: as §1

OR11A1 (Homo sapiens) = target: T8, OR11A1 (Homo sapiens) (UniProt Q9GZK7)
T8 sequence (whole entry): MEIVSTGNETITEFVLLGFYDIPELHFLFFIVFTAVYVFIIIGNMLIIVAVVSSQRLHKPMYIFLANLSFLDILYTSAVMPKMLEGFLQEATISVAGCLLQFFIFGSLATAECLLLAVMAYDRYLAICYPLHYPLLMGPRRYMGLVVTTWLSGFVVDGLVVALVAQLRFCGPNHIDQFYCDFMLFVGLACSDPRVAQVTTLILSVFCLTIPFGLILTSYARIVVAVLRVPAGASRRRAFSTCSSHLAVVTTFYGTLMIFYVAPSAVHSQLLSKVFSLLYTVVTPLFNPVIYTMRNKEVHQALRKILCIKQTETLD
Procedure, shortened: as §1

OR11G2 (Homo sapiens) = target: T9, OR11G2 (Homo sapiens) (UniProt Q8NGC1)
T9 sequence (whole entry): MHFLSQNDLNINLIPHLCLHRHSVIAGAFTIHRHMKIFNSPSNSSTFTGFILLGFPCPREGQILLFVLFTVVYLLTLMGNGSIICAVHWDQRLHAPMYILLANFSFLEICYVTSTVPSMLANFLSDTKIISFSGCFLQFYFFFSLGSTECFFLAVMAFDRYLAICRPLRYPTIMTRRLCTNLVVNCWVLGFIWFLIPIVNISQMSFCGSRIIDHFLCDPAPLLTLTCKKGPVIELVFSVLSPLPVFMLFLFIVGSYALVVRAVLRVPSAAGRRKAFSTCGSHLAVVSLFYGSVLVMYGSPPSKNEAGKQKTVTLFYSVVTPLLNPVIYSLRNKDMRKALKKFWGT
Procedure, shortened: as §1

OR11H1 (Homo sapiens) = target: T10, OR11H1 (Homo sapiens) (UniProt Q8NG94)
T10 sequence (whole entry): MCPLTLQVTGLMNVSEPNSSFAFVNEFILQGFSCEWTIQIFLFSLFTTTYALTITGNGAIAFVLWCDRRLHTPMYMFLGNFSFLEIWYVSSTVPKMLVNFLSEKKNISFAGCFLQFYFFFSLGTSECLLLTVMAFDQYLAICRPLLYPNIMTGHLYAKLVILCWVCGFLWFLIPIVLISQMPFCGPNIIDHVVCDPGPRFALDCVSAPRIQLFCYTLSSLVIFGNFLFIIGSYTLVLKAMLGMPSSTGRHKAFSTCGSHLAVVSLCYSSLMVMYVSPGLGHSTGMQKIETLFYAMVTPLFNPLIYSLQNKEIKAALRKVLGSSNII
Procedure, shortened: as §1

Measured: odorant receptor agonist call;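 further: active if original authors judged signal statistically different from baseline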

CCCCCC(=O)C(C)C(C)=O (stereo not given)
inactive: all assays above
